Most compounds without a hit are left out; they make up all but 1.8% or so of the library.
TDP2 absorb – human TDP2 enzyme inhibitors, primary screen, biochemical, epi absorbance, recombinant enzyme; Tyrosyl-DNA phosphodiesterase 2 (Homo sapiens), O95551; T5PNP hydrolysis, p-nitrophenol absorbance 415 nm; inhibition, % at 12.8 µM; 370,000 compounds, 0.34% hits; AID 720702, 2013;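 active means inhibition above the mean of all tested compounds plus 3 SD, set per campaign, cut at about 25% in these data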;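 further: 0% = DMSO with enzyme and 100% = buffer with substrate but no TDP2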
Target sequence (O95551 whole entry, looked up): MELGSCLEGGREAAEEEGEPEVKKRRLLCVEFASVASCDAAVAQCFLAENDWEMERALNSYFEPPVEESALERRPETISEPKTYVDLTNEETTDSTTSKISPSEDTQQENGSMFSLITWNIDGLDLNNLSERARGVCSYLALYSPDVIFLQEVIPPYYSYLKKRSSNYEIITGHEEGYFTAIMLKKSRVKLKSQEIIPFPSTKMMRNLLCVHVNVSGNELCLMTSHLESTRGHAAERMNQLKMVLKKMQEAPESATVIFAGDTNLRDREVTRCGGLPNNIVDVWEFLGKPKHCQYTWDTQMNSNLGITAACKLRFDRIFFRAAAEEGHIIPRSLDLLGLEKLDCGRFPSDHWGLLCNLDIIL
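Test system: human TDP2 enzyme; Input: 120 nM TDP2 per well; Buffer or medium: Mg2+-containing Tris-HCl buffer, pH 7.5; Reagent: 5 mM T5PNP; Dosing: 12.8 µM single point, 1% DMSO; Incubation: reaction 2 h, 37 °C; Detection: p-Nitrophenol epi absorbance; Read-out: % inhibition relative to enzyme-containing and enzyme-free wells; Replicates: single well per compound.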
LEDGF integ inh – blockers of LEDGF/p75-dependent integrase strand transfer – biochemical, TR-FRET, high throughput, primary screen | HIV-1 integrase (with human LEDGF/p75) | TR-FRET IN-LEDGF/p75 DNA integration, Eu/Cy5 | inhibition, % at 3.7 µM | 370,000 compounds, 0.64% hits;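 active means inhibition above the screen-wide mean plus 3 SD, cut at about 13% in these data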;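 further: signal is the Cy5 over europium emission ratio at 671 and 618 nm; 0% = plate median of compound wells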
Casp6 inh – human caspase-6 inhibitors, primary screen, biochemical, VEID-R110 fluorescence, single point, set 2; P55212; purified caspase-6, Z-VEID-R110 cleavage fluorescence; inhibition, % at 12.5 µM; 350,000 compounds, 0.53% hits;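 active means mean inhibition across replicates at least about 35%, with every replicate also reaching that limit, limit read from the data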;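 further: 0% = median of neutral control wells and 100% = no fluorescence left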
Target sequence (P55212 24-179 limits assumed): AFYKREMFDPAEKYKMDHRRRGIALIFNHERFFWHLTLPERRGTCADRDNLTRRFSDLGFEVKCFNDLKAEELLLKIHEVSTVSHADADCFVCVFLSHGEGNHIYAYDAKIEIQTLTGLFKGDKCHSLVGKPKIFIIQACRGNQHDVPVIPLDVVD
Target sequence (P55212 194-293 limits assumed): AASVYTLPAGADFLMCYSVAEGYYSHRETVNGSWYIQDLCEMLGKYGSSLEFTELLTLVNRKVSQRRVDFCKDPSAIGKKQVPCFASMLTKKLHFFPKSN
NSD2 HMT inh – NSD2 histone methyltransferase inhibitors, primary screen, biochemical, AlphaScreen, single concentration, set 2; Histone-lysine N-methyltransferase NSD2 (Homo sapiens), O96028; NSD2 peptide methylation, 120 min; inhibition, % at 12.5 µM; 310,000 compounds, 0.54% hits; AID 743445, 2014; in the data active means inhibition above about 50%
UHRF1 MBD2 ctr – UHRF1 methylated DNA binding inhibitors, primary screen, counter-screen for MBD2 inhibitor project, biochemical, TR-FRET, human UHRF1, single concentration | AID 687016, 2013 | inhibition, % at 4.4 µM | UHRF1 binding to methylated oligo | 370,000 compounds, 0.75% hits;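 further: UHRF1 SRA domain binding a hemimethylated CpG hairpin DNA probe; 0% = median of test compound wells and 100% = reference inhibitor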
MBD2 DNA inh – inhibitors of MBD2 binding to methylated DNA, primary screen, biochemical, TR-FRET, DNA-binding domain, human; Methyl-CpG-binding domain protein 2 (Homo sapiens), Q9UBB5; MBD2 binding to methylated oligonucleotide; inhibition, % at 4.4 µM; 370,000 compounds, 0.31% hits; AID 686964, 2013; in the data active means inhibition above about 13%
UHRF1 ctr MBD2 – UHRF1 methylated DNA binding inhibitors, counter-screen for MBD2 inhibitor project, biochemical, TR-FRET, human UHRF1 | UHRF1 binding to methylated oligonucleotide | shares compounds with MBD2 DNA inh | inhibition, % at 4.4 µM | 1,000 compounds, 25% hits | AID 720530, 2013;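 further: UHRF1 SRA domain binding a labeled hemimethylated CpG hairpin DNA; 0% = vehicle only and 100% = reference inhibitor with vehicle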
MBD2 DBD conf – inhibitors of MBD2 binding to methylated DNA, confirmation, biochemical, TR-FRET, DNA-binding domain, human; 1,000 compounds, 26% hits; shares compounds with MBD2 DNA inh; TR-FRET MBD2-DBD binding to methylated oligonucleotide; inhibition, % at 4.4 µM; in the data active means inhibition above about 14%
An asterisk follows results filed as active; · = no result given. Unless noted, no stated cut-off is given here; in the data, active means inhibition above about 21%; inactive means the rest.

SMILES | TDP2 absorb | LEDGF integ inh | Casp6 inh | NSD2 HMT inh | UHRF1 MBD2 ctr | MBD2 DNA inh | UHRF1 ctr MBD2 | MBD2 DBD conf
Cc1ccc(NC(=O)CCOc2ccccc2)cc1 | 15 | -1 | -3 | -3 | 0 | 59* | 4 | 3
C/C=C/c1cnc2c(c1)C(=O)N([C@@H](C)CO)C[C@@H](C)[C@@H](CN(C)S(=O)(=O)c1ccccc1)O2 | · | · | 4 | · | · | · | · | ·
CCOC(=O)c1[nH]c2ccc(OC)cc2c1NC(=O)c1ccc(OC)c(OC)c1 | -12 | 1 | · | -2 | 2 | 15* | 6 | 2
CCCC(=O)N1CC2(C1)CN(C(=O)CN1CCOCC1)[C@@H](CO)c1c2c2ccc(OC)cc2n1C | · | · | 5 | · | · | · | · | ·
CCCC(=O)Oc1ccc(N(C(=O)CCC)S(=O)(=O)c2cccc([N+](=O)[O-])c2)cc1 | -1 | 8 | · | 1 | 28* | 17* | 6 | 3
O=C(O)c1cc(N2C(=O)CCC2=O)ccc1Cl | 9 | 6 | 1 | -5 | 18 | 15* | 4 | 2
O=C(C[C@@H]1C[C@H]2c3cc(NC(=O)c4ccc5c(c4)OCO5)ccc3O[C@H]2[C@H](CO)O1)NCc1ccc(Oc2ccccc2)cc1 | · | · | 2 | · | · | · | · | ·
O=C(O)c1cccc(NC(=S)NC(=O)C(c2ccccc2)c2ccccc2)c1 | -10 | -1 | · | 32 | -1 | 14* | 1 | 5
C[C@@H]1CN([C@@H](C)CO)C(=O)c2cc(C#CCN(C)C)cnc2O[C@H]1CN(C)C(=O)c1ccc2c(c1)OCO2 | · | · | -1 | · | · | · | · | ·
NC(=O)C1=C(N)c2ccccc2C1c1ccccc1 (stereo not drawn) | -5 | -5 | 5 | 1 | 1 | 32* | 2 | 1
COC(=O)C(C)Sc1ncnc2c1c(-c1ccccc1)cn2-c1ccc(OC)cc1 (stereo not drawn) | -6 | 3 | · | -3 | 4 | -3 | · | ·
O=C(CSc1cn[nH]n1)Nc1cccc(C(=O)O)c1 | 4 | 0 | -1 | 8 | 0 | 15* | 1 | 6
O=C(CSc1nnc(CNC(=O)c2cccc(C(F)(F)F)c2)o1)NCC1CCCO1 (stereo not drawn) | -4 | 2 | -3 | -9 | -1 | 5 | · | ·
Cc1noc(C)c1NC(=O)N(C)C[C@@H]1Oc2c(NS(=O)(=O)c3cn(C)cn3)cccc2C(=O)N([C@@H](C)CO)C[C@H]1C | · | · | 0 | · | · | · | · | ·
COc1ccc(S(=O)(=O)N(C)C[C@@H]2Oc3c(NS(=O)(=O)c4ccc(C)cc4)cccc3C(=O)N([C@H](C)CO)C[C@H]2C)cc1 | · | · | 2 | · | · | · | · | ·
COc1ccc(NC(=O)Nc2ccc3c(c2)CC(=O)N([C@H](C)CO)C[C@H](C)[C@@H](CN(C)C(=O)Nc2ccc(F)cc2)O3)cc1 | · | · | -1 | · | · | · | · | ·
Cc1ccc(Cc2c(C3CCCCC3)nc3ccc(Br)cn23)cc1 | 8 | -2 | -3 | · | 15 | 7 | · | ·
COC(=O)[C@H](CC(C)C)N(Cc1cn(CC2CCCCC2)nn1)S(=O)(=O)c1ccccc1Br | -6 | 4 | · | · | 18 | 17* | 8 | 11
Cc1ccc2c(C)c(C(=O)N(Cc3ccc(N(C)C)cc3)C3CCS(=O)(=O)C3)oc2c1 (stereo not drawn) | -6 | 0 | 0 | · | 0 | -4 | · | ·
Cc1noc(C)c1S(=O)(=O)Nc1ccc2c(c1)C(=O)N([C@H](C)CO)C[C@H](C)[C@H](CN(C)Cc1ccc3c(c1)OCO3)OCCCC[C@H](C)O2 | · | · | -2 | · | · | · | · | ·
C[C@@H]1CCCCO[C@@H](CN(C)Cc2ccc(C(F)(F)F)cc2)[C@H](C)CN([C@H](C)CO)C(=O)c2cc(NS(=O)(=O)c3ccccc3)ccc2O1 | · | · | 0 | · | · | · | · | ·
CCOC(=O)c1c(NC(=O)C2CCCCC2)sc2c1CCN(C(C)C)C2 | -2 | 0 | 1 | · | 2 | 16* | 5 | 5
C[C@@H]1CCC2[C@](C)(CO)[C@@H](O)CC[C@]2(C)[C@@]12CCC(CO)(CCO)O2 (stereo partly drawn) | -2 | 2 | -2 | 5 | 2 | 25* | 9 | 2
O=C(Cc1cccs1)N(Cc1cccs1)C1(C(=O)NC2CCCC2)CCCCC1 | 4 | 4 | · | · | 24* | 13* | 2 | 4
Nc1ncc(C(=O)O)c(-c2ccccc2)n1 | -2 | -1 | -3 | -3 | 2 | 37* | 6 | 2
SMILES | TDP2 absorb | LEDGF integ inh | Casp6 inh | NSD2 HMT inh | UHRF1 MBD2 ctr | MBD2 DNA inh | UHRF1 ctr MBD2 | MBD2 DBD conf
Cn1cccc1CC(=O)N/N=C/c1ccco1 | 0 | 5 | 16 | 0 | -1 | -2 | · | ·
COc1ccc(-c2nc3c4ccccc4ccn3c2Cc2cccc(F)c2)cc1OC | -9 | 3 | -2 | · | 15 | 15* | 6 | 5
Cc1nnc(SCC(=O)Nc2ccc(N(C)C)cc2)n(N)c1=O | -11 | -6 | -3 | 4 | -3 | 13* | 2 | 3
COc1ccc(CC(=O)Nc2ccc(OC)c(NC(=O)c3ccco3)c2)cc1 | 6 | 2 | · | 6 | 20 | 15* | 3 | 6
O=c1cc(-c2ccccc2)[nH]c2ccc(F)cc12 | -5 | 5 | -3 | · | 6 | 8 | · | ·
O=C1CCCCC1Nc1ccc(Br)cc1 (stereo not drawn) | 8 | -1 | -4 | 0 | 21* | 13* | 2 | 1
CCC(C)NC(=O)CSc1nc2ccccc2c(=O)n1CCCC(=O)NCC1CCCO1 (stereo not drawn) | 8 | 0 | 5 | -1 | 0 | -1 | · | ·
COC(=O)c1sccc1NC(=O)c1ccc(C)cc1 | -23 | 5 | 0 | -1 | 1 | -4 | · | ·
CN(Cc1cn(Cc2cccc(Cl)c2)nn1)C1CN(Cc2cn(Cc3cccc(Cl)c3)nn2)S(=O)(=O)C1 (stereo not drawn) | -12 | -3 | 0 | · | 18 | 14* | 11 | 6
COc1ccc(OC)c(C(=O)CN2CCN(S(=O)(=O)c3ccc(Br)cc3)CC2)c1 | 8 | 3 | · | 3 | -3 | -6 | · | ·

Bioassay records as filed in PubChem BioAssay.
